This passage reports IC50, ED50 and Reduction results from ChEMBL document CHEMBL1131624, “Inhibitors of acyl-CoA:cholesterol O-acyltransferase. 2. Identification and structure-activity relationships of a novel series of N-alkyl-N-(heteroaryl-substituted benzyl)-N'-arylureas” (J Med Chem, 1998).

Experiment [1] concerns the target O-acyltransferase (Oryctolagus cuniculus, UniProt G1SFD9). Put plainly: In vitro inhibitory activity against Acyl coenzyme A:cholesterol acyltransferase (ACAT) in rabbit intestinal microsomes. Also noted: species or system Intestine. In outline: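 Enzyme source was mucosal microsomes from small intestine of cholesterol-fed rabbits, incubated with [1-¹⁴C]oleoyl-CoA (Heider method, minor modifications).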

The species entered for experiment [2] is Mus musculus. Put plainly: Compound tested for inhibitory activity of foam cell formation in mouse peritoneal macrophages. Type of experiment: functional. In outline: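 Mouse peritoneal macrophages from nonstimulated mice, lavaged with PBS, plated 2 × 10⁶ cells/mL, adhered 2 h, then 18 h in 10% FBS-DMEM. Incubated 4 h at 37 °C with 0.2 mmol/L [1-¹⁴C]oleate–BSA, 30 µg/mL acetylated human LDL and compound (0.1% DMSO). Lipids extracted, TLC-separated, and cholesteryl [¹⁴C]oleate counted. Cell protein also measured. IC50 in nM.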

Experiment [3] has as its target T1, Sterol O-acyltransferase, Soat (Rattus norvegicus) (UniProt Q7TQM4+O70536). Briefly: Effective dose to reduce plasma total cholesterol level by 50% of the control value in cholesterol fed rats. Type of experiment: functional. In outline:
(§1)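 Cholesterol-fed rats given compound orally as a dietary admixture in a cholesterol-enriched diet. Plasma total cholesterol compared with control and reported as percent reduction at the dose, or as ED50, the dose reducing plasma total cholesterol by 50% of the control value.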

The species entered for experiment [4] is Rattus norvegicus. Put plainly: Effective dose to reduce plasma total cholesterol level by 50% of the control in cholesterol fed rats. Type of experiment: functional. In outline: as §1
Experiment [5] has as its target T1, Sterol O-acyltransferase, Soat (Rattus norvegicus). Put plainly: Percentage reduction in total cholesterol level at <1 mg/kg. It counts as functional, organism-based. In outline: as §1
Experiment [6] concerns Rattus norvegicus. Put plainly: Compound was evaluated for percent reduction in total cholesterol level at >0.32 mg/kg; Inactive. Type of experiment: functional, organism-based. In outline:
as §1

Experiment [7] relates to Rattus norvegicus. Put plainly: Compound was evaluated for percent reduction in total cholesterol level at <0.32 mg/kg. Type of experiment: functional. In outline:
as §1

The subject of experiment [8] is Rattus norvegicus. Put plainly: Compound was evaluated for percent reduction in total cholesterol level at >0.1 mg/kg. Type of experiment: functional. In outline: as §1
The test system of experiment [9] is Rattus norvegicus. Briefly: Compound was evaluated for percent reduction in total cholesterol level at >0.32 mg/kg. Type of experiment: functional. In outline: as §1
The test system of experiment [10] is Rattus norvegicus. Put plainly: Compound was evaluated for percent reduction in total cholesterol level at >1 mg/kg; Inactive. It counts as functional, organism-based. The essentials:
as §1

Experiment [11] deals with Rattus norvegicus. Briefly: Compound was evaluated for percent reduction in total cholesterol level at >1 mg/kg; inactive. It counts as functional, organism-based. The essentials:
as §1

Experiment [12] relates to Rattus norvegicus. Briefly: Effective dose to reduce plasma total cholesterol level by 50% of the control in cholesterol fed rats when administered by gavage in PEG400 as a vehicle. Type of experiment: functional. The settings on record: po. The essentials: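 Rats on a cholesterol diet were dosed orally by gavage with compound in PEG400 vehicle. Plasma total cholesterol measured. ED50 is the dose reducing it by 50% of the control value.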

Experiment [13] concerns Rattus norvegicus. Put plainly: Compound was evaluated for percent reduction in total cholesterol level at >0.1 mg/kg; Inactive. It counts as functional, organism-based. In outline:
as §1

Experiment [14] is filed under the species Rattus norvegicus. Put plainly: Effective dose to reduce plasma total cholesterol level by 50% of the control value in cholesterol fed rats; Inactive. It counts as functional, organism-based. The essentials: as §1

The structures appear in SMILES notation. The source made the active and inactive calls. No cut-off for these calls is given here. A value given as a limit tells only on which side of the number the result lay.

Sequence of O-acyltransferase (G1SFD9 1-524): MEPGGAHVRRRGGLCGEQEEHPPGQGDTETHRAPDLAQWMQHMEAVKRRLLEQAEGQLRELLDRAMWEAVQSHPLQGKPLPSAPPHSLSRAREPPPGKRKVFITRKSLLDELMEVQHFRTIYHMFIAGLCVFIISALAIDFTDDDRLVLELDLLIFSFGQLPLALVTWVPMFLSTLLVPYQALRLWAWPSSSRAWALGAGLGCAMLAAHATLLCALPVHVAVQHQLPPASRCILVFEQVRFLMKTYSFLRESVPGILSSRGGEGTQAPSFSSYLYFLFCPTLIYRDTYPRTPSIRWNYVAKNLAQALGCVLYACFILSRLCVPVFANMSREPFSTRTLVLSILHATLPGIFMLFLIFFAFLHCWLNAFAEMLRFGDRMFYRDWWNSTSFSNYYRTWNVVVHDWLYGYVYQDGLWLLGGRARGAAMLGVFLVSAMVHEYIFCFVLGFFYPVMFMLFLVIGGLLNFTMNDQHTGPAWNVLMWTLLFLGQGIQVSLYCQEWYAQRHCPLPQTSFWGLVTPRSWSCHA

With `Cc1cc(C)c(NC(=O)N(Cc2cccc(-c3cc[nH]n3)c2)C2CCCCCC2)c(C)c1`, the IC50 in experiment [1] turned out to be 65 nM; in [2] it was 460 nM. For the same compound, it took a dose of 0.097 mg/kg to reach the 50% effect level in experiment [3] (ED50).
The compound `Cc1cc(C)c(NC(=O)N(Cc2ccc(-c3ccn(C)n3)cc2)C2CCCCCC2)c(C)c1` had an IC50 in [1] of 44 nM. Further, the ED50 was more than 0.32 mg/kg in experiment [4] and less than 1 mg/kg in [3]. In [5], the Reduction stood at 88%. Moreover, the Reduction entry in experiment [6] was “inactive”.
For the compound `O=C(Nc1c(F)cc(F)cc1F)N(Cc1ccc(F)cc1)Cc1cccc(-c2cc[nH]n2)c1`, the median effective dose (ED50) in experiment [3] is less than 0.32 mg/kg. For the same compound, the Reduction in experiment [7] turned out to be 64%.
In the case of `CSc1cc(C)nc(SC)c1NC(=O)N(Cc1cccc(-c2cnn(C)c2)c1)C1CCCCCC1`, the ED50 in experiment [3] was more than 0.1 mg/kg. Further, the Reduction in [8] is 44%.
`Cc1cc(C)c(NC(=O)N(Cc2ccc(-c3ccccc3)cc2)C2CCCCCC2)c(C)c1`: in experiment [1], the IC50 was found to be 24 nM. Moreover, the 50% effect level in experiment [4] (ED50) was put at a dose of 0.29 mg/kg.
Regarding `Cc1cc(C)c(NC(=O)N(Cc2ccc(-c3nnc(C)o3)cc2)C2CCCCCC2)c(C)c1`, it took 27 nM to reach half-maximal inhibition in [1] (IC50). The ED50 in experiment [3] was more than 0.32 mg/kg. Also, the Reduction in experiment [9] came to 37%.
Compound `CSc1cc(C)nc(SC)c1NC(=O)N(Cc1ccccc1)Cc1ccc(-c2ccnn2C)cc1` displayed an IC50 in [1] of 27 nM. In experiment [3], this compound returned an ED50 of less than 0.32 mg/kg. This compound registered a Reduction in [7] of 86%.
Take `Cc1cc(C)c(NC(=O)N(Cc2ccc(-n3cccn3)cc2)C2CCCCCC2)c(C)c1`: the IC50 in experiment [1] was 70 nM. In experiment [3], this compound registered an ED50 of more than 1 mg/kg. Further, the Reduction result in experiment [10] is “inactive”.
Consider `Cc1cc(C)c(NC(=O)N(Cc2c[nH]c(-c3ccccc3)n2)C2CCCCCC2)c(C)c1`, for which, in experiment [1], the IC50 is 750 nM. Moreover, the ED50 in [3] is more than 1 mg/kg. In [11], the Reduction entry was “inactive”.
As for `O=C(Nc1c(F)cc(F)cc1F)N(Cc1cccc(-c2cc[nH]n2)c1)C1CCCCCC1`, the values for the IC50 in experiment [1] and in [2] were 22 nM and 580 nM, respectively. Moreover, the ED50 in experiment [12] is 0.79 mg/kg; in [3], 0.062 mg/kg.
For `CC(C)c1cccc(C(C)C)c1OC(=O)NS(=O)(=O)Oc1c(C(C)C)cccc1C(C)C`, the half-inhibitory concentration (IC50) amounted to 4000 nM in [1] and 55000 nM in experiment [2]. This compound showed an ED50 in experiment [3] of 0.61 mg/kg.
As to `CSc1cc(C)nc(SC)c1NC(=O)N(Cc1ccccc1)Cc1ccc(-c2ccn(C)n2)cc1`, in [1], the midpoint of inhibition, the IC50, lay at 29 nM. The same compound yielded a median effective dose (ED50) in [3] of more than 0.32 mg/kg. In [13], the Reduction result was “inactive”.
`CN(C)c1ccc(CN(Cc2cccc(-c3cc[nH]n3)c2)C(=O)Nc2c(F)cc(F)cc2F)cc1` gave a half-maximal inhibitory concentration (IC50) in experiment [1] of 12 nM. This compound returned an ED50 in experiment [3] of less than 0.32 mg/kg. The Reduction in [7] came out at 68%.
Consider `CSc1cc(C)nc(SC)c1NC(=O)N(Cc1ccc(-c2cnn(C)c2)cc1)C1CCCCCC1`, for which the ED50 in [3] is more than 0.1 mg/kg. Besides, in [14], the ED50 result is “inactive”.
Turning to `O=C(Nc1c(F)cc(F)cc1F)N(Cc1ccc(-c2ccsc2)cc1)C1CCCCCC1`, the concentration for half-maximal inhibition (IC50) in [1] came to 23 nM. Besides, in [3], the ED50 is more than 1 mg/kg. Moreover, the Reduction result in experiment [10] was “inactive”.
As for `Cc1cc(C)c(NC(=O)N(Cc2ccc(-c3ccccc3)s2)C2CCCCCC2)c(C)c1`, it took 46 nM to reach half-maximal inhibition in experiment [1] (IC50). The compound also registered an ED50 in experiment [3] of less than 1 mg/kg. In [5], this compound showed a Reduction of 60%.
As to `Cc1cc(C)c(NC(=O)N(Cc2cccc(-c3ccn(C)n3)c2)C2CCCCCC2)c(C)c1`, half-maximal inhibition in [1] (IC50) required 42 nM. The compound further showed a 50% effective dose (ED50) in [3] of less than 1 mg/kg. The same compound had a Reduction in experiment [5] of 78%.
As to `CSc1cc(C)nc(SC)c1NC(=O)N(CCc1ccccc1)Cc1cccc(-c2cc[nH]n2)c1`, in experiment [3], the ED50 is more than 0.1 mg/kg. The ED50 entry in experiment [14] was “inactive”.
`Cc1cc(C)c(NC(=O)N(Cc2ccc(-c3ccnn3C)cc2)C2CCCCCC2)c(C)c1`: in [1], the concentration for half-maximal inhibition (IC50) stood at 24 nM. Moreover, the ED50 in experiment [3] is less than 1 mg/kg. This compound also yielded a Reduction in experiment [5] of 64%.
Take `CSc1cc(C)nc(SC)c1NC(=O)N(Cc1cccc(-c2cc[nH]n2)c1)C1CCCCCC1`: half-maximal inhibition in experiment [1] (IC50) required 260 nM. The ED50 in [3] was more than 0.32 mg/kg. The same compound showed a Reduction in experiment [9] of 24%.
Take `CSc1cc(C)nc(SC)c1NC(=O)N(Cc1ccccc1)Cc1cccc(-c2cnn(C)c2)c1`: the ED50 in experiment [3] was more than 0.1 mg/kg. In addition, the Reduction in experiment [8] is listed as 43%.
As to `CSc1cc(C)nc(SC)c1NC(=O)N(Cc1ccc(-c2cc[nH]n2)cc1)C1CCCCCC1`, the IC50 in experiment [1] came to 100 nM. The compound also registered an ED50 in experiment [3] of less than 0.32 mg/kg. Also, the Reduction in [7] amounted to 77%.
The compound `COc1cccc(CN(Cc2cccc(-c3cc[nH]n3)c2)C(=O)Nc2c(SC)cc(C)nc2SC)c1` gave an ED50 in experiment [3] of more than 0.1 mg/kg. Also, the Reduction in experiment [8] is 13%.
`CSc1cc(C)nc(SC)c1NC(=O)N(Cc1ccccc1)Cc1ccc(-c2cc[nH]n2)cc1` returned an IC50 in experiment [1] of 55 nM. Moreover, the ED50 in [3] is less than 0.32 mg/kg. This compound also registered a Reduction in experiment [7] of 58%.
Compound `Cc1cc(C)c(NC(=O)N(Cc2ccc(-c3ccccc3)o2)C2CCCCCC2)c(C)c1` returned an IC50 in experiment [1] of 44 nM. Besides, the ED50 in experiment [3] is less than 1 mg/kg. The same compound displayed a Reduction in experiment [5] of 68%.
In experiment [3], `CSc1cc(C)nc(SC)c1NC(=O)N(Cc1ccccc1)Cc1ccc(-c2cnn(C)c2)cc1` came in with an ED50 of more than 0.1 mg/kg. In addition, the Reduction in [8] was 29%.
In turn, `Cc1cc(C)c(NC(=O)N(Cc2ccc(-n3cccc3)cc2)C2CCCCCC2)c(C)c1` displayed an IC50 in experiment [1] of 28 nM. Besides, in experiment [3], the ED50 is less than 1 mg/kg. The compound further had a Reduction in [5] of 51%.
Regarding `COc1ccccc1CN(Cc1cccc(-c2cc[nH]n2)c1)C(=O)Nc1c(SC)cc(C)nc1SC`, the ED50 in experiment [3] is more than 0.1 mg/kg. Besides, the ED50 result in experiment [14] was “inactive”.

As usually defined, the IC50 is the point on the concentration scale where inhibition reaches its midpoint. Higher therefore signals a need for much substance. Broadly, the ED50 is the dose that gives a 50% effect, or the effect in half of the subjects.
